Assays:
[1] = target: T1, Estrogen receptor (Homo sapiens) (UniProt P03372); assay: Relative binding affinity for human estrogen receptor alpha
T1 sequence (whole entry): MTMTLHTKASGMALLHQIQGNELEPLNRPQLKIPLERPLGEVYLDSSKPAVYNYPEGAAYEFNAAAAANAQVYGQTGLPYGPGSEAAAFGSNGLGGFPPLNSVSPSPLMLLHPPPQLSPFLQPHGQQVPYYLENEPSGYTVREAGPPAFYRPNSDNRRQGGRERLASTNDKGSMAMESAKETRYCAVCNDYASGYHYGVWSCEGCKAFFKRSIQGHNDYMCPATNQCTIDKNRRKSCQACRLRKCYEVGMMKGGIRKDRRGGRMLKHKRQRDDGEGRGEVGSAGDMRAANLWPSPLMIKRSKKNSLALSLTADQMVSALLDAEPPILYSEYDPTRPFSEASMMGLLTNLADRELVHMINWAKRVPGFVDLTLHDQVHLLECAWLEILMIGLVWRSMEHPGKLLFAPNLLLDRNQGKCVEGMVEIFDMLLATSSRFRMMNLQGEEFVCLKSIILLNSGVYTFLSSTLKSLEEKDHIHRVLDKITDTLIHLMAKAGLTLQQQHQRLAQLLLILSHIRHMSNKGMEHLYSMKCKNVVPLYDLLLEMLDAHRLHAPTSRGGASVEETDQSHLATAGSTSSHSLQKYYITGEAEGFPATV

[2] = target: Estrogen receptor beta (Homo sapiens) (UniProt Q92731); assay: Transcriptional efficacy against human estrogen receptor beta at 10e-8 M; format: functional
Sequence of Estrogen receptor beta (Homo sapiens) (Q92731 whole entry): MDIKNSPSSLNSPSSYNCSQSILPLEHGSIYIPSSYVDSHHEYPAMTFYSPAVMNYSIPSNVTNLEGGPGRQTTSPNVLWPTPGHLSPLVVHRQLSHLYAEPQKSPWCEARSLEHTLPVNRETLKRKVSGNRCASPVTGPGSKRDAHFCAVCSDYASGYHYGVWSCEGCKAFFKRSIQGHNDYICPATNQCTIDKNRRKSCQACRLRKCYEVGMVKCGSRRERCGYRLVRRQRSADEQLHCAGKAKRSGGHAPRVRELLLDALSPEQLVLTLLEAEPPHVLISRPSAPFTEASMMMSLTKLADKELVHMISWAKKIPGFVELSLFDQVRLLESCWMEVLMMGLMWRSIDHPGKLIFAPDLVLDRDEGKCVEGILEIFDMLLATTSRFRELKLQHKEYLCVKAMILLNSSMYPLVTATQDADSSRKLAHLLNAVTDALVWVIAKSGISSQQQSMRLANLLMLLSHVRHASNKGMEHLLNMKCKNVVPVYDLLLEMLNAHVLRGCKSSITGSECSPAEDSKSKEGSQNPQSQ
In short: (§1)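 HEC-1 cells were grown in phenol-red MEM with 5% calf serum and 5% fetal calf serum, then plated in phenol-red-free improved MEM with 5% charcoal dextran-treated calf serum. They were lipofectin-transfected for 5 h at 37 °C with ERβ expression vector, 2ERE-pS2-Luc and pCMV β-galactosidase. Ligand was then added for 24 h.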

[3] = target: Estrogen receptor beta (Homo sapiens) (UniProt Q92731); assay: Transcriptional efficacy against human estrogen receptor beta at 10e-6 M; format: functional; in short: as §1

Row | SMILES | Relative binding affinity [1] | Efficacy [2] [%] | Efficacy [3] [%]
1 | C=CCc1c2cc(O)ccc2nn1-c1ccc(O)cc1 | 0.06 |  | 
2 | Oc1ccc(-n2nc3c(Cl)c(O)ccc3c2Cl)cc1 | 0.07 |  | 
3 | Oc1ccc(-n2nc3ccc(O)cc3c2C(F)(F)F)cc1 | 3.9 | 78 | 74
4 | Oc1ccc2nn(-c3ccccc3)cc2c1 | < 0.004 |  | 
5 | Oc1ccc(-n2nc3ccc(O)cc3c2-c2ccccc2)cc1 | 0.04 | 11 | 28
6 | N#Cc1c2cc(O)ccc2nn1-c1ccc(O)cc1 | 1.4 | 82 | 56
7 | CCc1c2cc(O)ccc2nn1-c1ccc(O)cc1 | 0.08 | 63 | 100
8 | Oc1ccc(-n2nc3ccccc3c2Cl)cc1 | 0.03 |  | 
9 | CCCc1c2cc(O)ccc2nn1-c1ccc(O)cc1 | 0.04 |  | 
10 | CC(C)c1c2cc(O)ccc2nn1-c1ccc(O)cc1 | 0.14 |  | 
11 | Oc1ccc2nn(-c3ccc(O)c(Cl)c3)c(Cl)c2c1 | 0.023 |  | 
12 | Oc1ccc2nn(-c3ccccc3)c(Cl)c2c1 | 0.014 |  | 

The next lines start with the values.

Row | Relative binding affinity [1] | Efficacy [2] [%] | Efficacy [3] [%] | SMILES
13 | 0.08 |  |  | Oc1ccc(-n2nc3cc(O)ccc3c2Cl)cc1
14 | 0.07 |  |  | Oc1ccc2nn(-c3ccc(O)c(Cl)c3)cc2c1
15 | 0.3 | 88 | 89 | Oc1ccc(-n2nc3ccc(O)cc3c2Cl)cc1
16 | 0.02 |  |  | Oc1ccc(-n2cc3ccccc3n2)cc1
17 | 0.17 | 85 | 58 | Oc1ccc(-n2nc3ccc(O)cc3c2I)cc1
18 | 0.18 | 66 | 67 | Oc1ccc(-n2nc3ccc(O)cc3c2Br)cc1
19 | 0.02 | 1.4 | 29 | Oc1ccc(-n2cc3ccc(O)c(Br)c3n2)cc1
20 | 0.03 | 57 | 87 | Cc1c2cc(O)ccc2nn1-c1ccc(O)cc1
21 | 0.008 | 1.7 | 75 | Oc1ccc(-n2cc3ccc(O)cc3n2)cc1
22 | 0.049 | 47 | 90 | Oc1ccc(-n2cc3cc(O)ccc3n2)cc1
